For test [1], the system named is Staphylococcus epidermidis. As to the kind of experiment: Antibacterial activity against Staphylococcus epidermidis ATCC 35984 by broth microdilution method. The following applies: RP62A. The class given is functional. The procedure, abridged: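 MIC determined by CLSI broth microdilution […].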
(In general: Dilution methods test growth across graded concentrations, often in twofold steps.)

For test [2], the system named is Staphylococcus epidermidis. As to the kind of experiment: Antibacterial activity against Staphylococcus epidermidis ATCC 35984 assessed as inhibition of biofilm production after 18 hrs.
Test [3] deals with Staphylococcus epidermidis. Briefly: Antibacterial activity against Staphylococcus epidermidis ATCC 35984 assessed as inhibition of biofilm production after 6 hrs. The class given is functional, RP62A. As to conditions: in the assay text read “after 18 hrs” for “after 6 hrs”. An outline of the steps:
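Young S. epidermidis biofilm grown 6 h at 37 °C in TSB with glucose in microtiter wells, washed four times with PBS, then exposed to fresh TSB carrying serially diluted compounds for 18 h at 37 °C. After PBS washes, methanol fixation 15 min, air drying and crystal violet staining. Washed dried biofilm served as blank (subtracted), TSB-only biofilm as positive control; triplicate wells, three repeats.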

≈ marks a conversion by molar mass, not a printed value.

Consider 18 compounds from ChEMBL document CHEMBL1687867, “Thiazolidione derivatives as novel antibiofilm agents: design, synthesis, biological evaluation, and structure-activity relationships” (2011).

The MIC is the lowest concentration that inhibits growth of the organism. Compound `Cc1ccccc1/N=C1/S/C(=C\c2ccc(-c3ccc(C(=O)O)cc3)o2)C(=O)N1c1ccccc1C` had an MIC in test [1] of 3.12 µM (≈ 1.55 µg/mL). For the same compound, the INH in test [2] worked out at 6.25 µM.
As for `CCOC(=O)C1=C(c2ccccc2)N=c2s/c(=C\c3cccc(O)c3)c(=O)n2C1c1ccc(OC)cc1` (stereo not given), in test [3], the Biofilm inhibitory concentration was over 200 µM. The same compound displayed an MIC in test [1] of over 200 µM.
As to `CCOC(=O)C1=C(c2ccccc2)N=c2s/c(=C\c3ccc(-c4cccc(C(=O)OC)c4)o3)c(=O)n2C1c1ccc(OC)cc1` (stereo not given), the Biofilm inhibitory concentration in test [3] was over 200 µM. The MIC in test [1] is over 200 µM.
In the case of `Cc1ccccc1/N=C1/S/C(=C\c2ccc(-c3cccc(C(=O)O)c3)o2)C(=O)N1c1ccccc1C`, the Biofilm inhibitory concentration in test [3] stood at 25 µM. Besides, the MIC in test [1] was found to be 12.5 µM (≈ 6.18 µg/mL).
For `CCOC(=O)C1=C(c2ccccc2)N=c2s/c(=C\c3ccc(-c4cccc(C(=O)O)c4)o3)c(=O)n2C1c1ccc(OC)cc1` (stereo not given), in that order: 25 µM and 6.25 µM (≈ 3.79 µg/mL).
Turning to `CCOC(=O)C1=C(c2ccccc2)N=c2s/c(=C\c3ccc(-c4cccc(C(=O)OC)c4)o3)c(=O)n2C1c1ccccc1` (stereo not given), the Biofilm inhibitory concentration in test [3] is over 200 µM. In addition, the MIC in test [1] was over 200 µM.
For `Cc1ccc(/N=C2/S/C(=C\c3ccc(-c4cccc(C(=O)O)c4)o3)C(=O)N2c2ccc(C)cc2)cc1`, in that order: 12.5 µM and 6.25 µM (≈ 3.09 µg/mL).
For `CCOC(=O)C1=C(c2ccccc2)N=c2s/c(=C\c3ccc(OCC(=O)O)cc3)c(=O)n2C1c1ccc(OC)cc1` (stereo not given), in that order: 50 µM and 25 µM (≈ 14.3 µg/mL).
With `COc1ccc(/N=C2/S/C(=C\c3ccc(-c4cccc(C(=O)O)c4)o3)C(=O)N2c2ccc(OC)cc2)cc1`, the lowest concentration to inhibit growth in test [1] (MIC) was 6.25 µM (≈ 3.29 µg/mL). For the same compound, the INH in test [2] was found to be 6.25 µM.
Consider `CCOC(=O)C1=C(c2ccccc2)N=c2s/c(=C\c3ccc(-c4cccc(C(=O)O)c4)o3)c(=O)n2C1c1ccccc1` (stereo not given), for which the Biofilm inhibitory concentration in test [3] is over 200 µM. In addition, in test [1], the MIC is over 200 µM.
Turning to `COc1ccc(C/N=C2/S/C(=C\c3ccc(-c4cccc(C(=O)O)c4)o3)C(=O)N2Cc2ccc(OC)cc2)cc1`, in test [1], it took 50 µM (≈ 27.7 µg/mL) to inhibit growth (MIC).
Consider `CCOC(=O)C1=C(c2ccccc2)N=c2s/c(=C\c3ccc(N(C)C)cc3)c(=O)n2C1c1ccc(OC)cc1` (stereo not given), for which, in test [3], the Biofilm inhibitory concentration is over 200 µM. The same compound showed an MIC in test [1] of over 200 µM.
Turning to `CCOC(=O)C1=C(c2ccccc2)N=c2s/c(=C\c3ccc(OCC(=O)O)cc3)c(=O)n2C1c1ccc2c(c1)OCO2` (stereo not given), in test [3], the Biofilm inhibitory concentration came out at 50 µM. Besides, the minimum inhibitory concentration (MIC) in test [1] came out at 25 µM (≈ 14.6 µg/mL).
For `CCOC(=O)C1=C(c2ccccc2)N=c2s/c(=C\c3ccc(O)c(OC)c3)c(=O)n2C1c1ccc(OC)cc1` (stereo not given), in that order: over 200 µM and over 200 µM.
For `COc1ccc(C/N=C2/S/C(=C\c3ccc(OCC(=O)O)cc3)C(=O)N2Cc2ccc(OC)cc2)cc1`, in that order: 25 µM and 12.5 µM (≈ 6.48 µg/mL).
For `CCOC(=O)C1=C(c2ccccc2)N=c2s/c(=C\c3ccc(-c4cccc(C(=O)O)c4)o3)c(=O)n2C1c1ccc2c(c1)OCO2` (stereo not given) the same measures were 25 µM and 6.25 µM (≈ 3.88 µg/mL).
Consider `CCOC(=O)C1=C(c2ccccc2)N=c2s/c(=C\c3cccc([N+](=O)[O-])c3)c(=O)n2C1c1ccc(OC)cc1` (stereo not given), for which, in test [3], the Biofilm inhibitory concentration was over 200 µM. Moreover, in test [1], the MIC is over 200 µM.
For `CCOC(=O)C1=C(c2ccccc2)N=c2s/c(=C\c3ccc(O)cc3)c(=O)n2C1c1ccc(OC)cc1` (stereo not given) the same measures were over 200 µM and over 200 µM.
